Experimental data: article PMC8724840 (Biomolecules & Therapeutics, 2021)
Like-named read-outs stand apart in the source and are kept apart here.

Legend:
[1] = target: T1, GPR41 (Homo sapiens, UniProt O14843); assay: cAMP assay in GPR41-expressing HEK293 cells; type: cell-based
T1 sequence (O14843 1-346): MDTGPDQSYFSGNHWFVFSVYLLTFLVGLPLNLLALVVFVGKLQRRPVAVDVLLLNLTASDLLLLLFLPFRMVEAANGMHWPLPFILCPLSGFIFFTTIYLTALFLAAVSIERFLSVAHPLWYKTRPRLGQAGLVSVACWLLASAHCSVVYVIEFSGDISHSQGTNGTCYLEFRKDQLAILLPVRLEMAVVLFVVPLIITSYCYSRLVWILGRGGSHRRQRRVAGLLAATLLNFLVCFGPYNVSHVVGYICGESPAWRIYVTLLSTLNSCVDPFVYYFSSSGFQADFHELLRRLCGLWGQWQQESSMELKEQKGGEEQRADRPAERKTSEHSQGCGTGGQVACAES

[2] = target: T2, human GPR43 (Homo sapiens, UniProt O15552); assay: GloSensor cAMP assay in HEK293-hGPR43 cells; type: cell-based
T2 sequence (O15552 1-330): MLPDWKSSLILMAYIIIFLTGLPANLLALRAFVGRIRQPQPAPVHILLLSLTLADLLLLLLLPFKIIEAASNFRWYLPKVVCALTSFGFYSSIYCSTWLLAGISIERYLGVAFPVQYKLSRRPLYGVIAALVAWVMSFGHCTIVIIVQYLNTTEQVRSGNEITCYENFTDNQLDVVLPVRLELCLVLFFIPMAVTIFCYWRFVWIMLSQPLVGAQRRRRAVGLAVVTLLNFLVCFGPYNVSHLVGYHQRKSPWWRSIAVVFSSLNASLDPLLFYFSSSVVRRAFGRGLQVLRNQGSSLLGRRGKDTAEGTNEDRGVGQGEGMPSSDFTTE
Summary of the method: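 pGloSensor-22F was transfected into cumate-inducible HEK293-hGPR43 cells, which were re-plated 24 h later for 16 h. Cells were equilibrated 2 h at 20°C in CO2-independent medium with 2% GloSensor cAMP reagent, then pre-read. Compound was added for 5 min, then 1 μM forskolin for 15 min, followed by a luminescence post-read. Signal is post/pre-read, normalised to 0.2% DMSO. Single-point acetate/propionate 10 mM, other agonists 10 μM. Triplicate.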

[3] = target: T2, human GPR43; assay: Ca2+ flux assay in HEK293-hGPR43 cells; type: cell-based
Summary of the method: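 HEK293 cells with cumate-inducible human GPR43, kept in DMEM/10% FBS/GlutaMAX/Pen-Strep/2 μg/mL puromycin at 37°C, 5% CO2. Seeded overnight, then loaded 2 h with Calcium 6 dye plus 2.5 mM probenecid. Fluorescence read (ex 485/em 525 nm) every 2.1 s for 50 s. Cells serum-starved. Run in duplicate or triplicate; mean ± SEM.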

[4] = target: T3, GPR43 and β-arrestin 2 (Homo sapiens, UniProt O15552); assay: Nano-Glo live cell assay of interaction between GPR43 and β-arrestin 2; type: cell-based; conditions: for change of potency / slope in β-arrestin-2 NanoBiT assay on addition of acetate: co-treatment with fixed concentrations of acetate
T3 sequence (O15552 1-330): T2 sequence (O15552 1-330)

[5] = system: NF-κB activity induced by TNF-α in GPR43-expressing cells; assay: NF-κB luciferase reporter assay in HEK293-hGPR43 cells; type: cell-based, human
Summary of the method: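 For the NF-κB reporter readout, HEK293-hGPR43 cells were transfected with an NF-κB-RE luciferase reporter (pGL4.32), incubated 24 h at 37°C, 5% CO2, and plated overnight. Compound pretreatment lasted 20 min, then 10 ng/mL human TNF-α was added for 6 h at 37°C. Luminescence was read 15 min after adding One-Glo reagent. Duplicate or triplicate.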

[6] = Solubility in DMSO; type: physicochemical; conditions: at a concentration of 20 mM
[7] = system: DSS-induced colitis; assay: DSS-induced colitis mouse model; type: in vivo, mouse (female C57BL/6); conditions: 30 mg/kg p.o. daily, 2% DSS
Summary of the method: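 Female C57BL/6 mice, 5 weeks old, SPF, acclimated 1 week, given 2% DSS (36–50 kDa) in drinking water ad libitum, renewed every 3 days. Compound 30 mg/kg p.o. daily. Scored daily: weight loss 0–4, stool 0–3, hemoccult bleeding 0–3. DAI is their sum. Day 8: colon length measured. PFA-fixed paraffin swiss-rolls stained for MPO by IHC (ABC, hematoxylin). n=5 control, 10 others.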

[8] = Homo sapiens, 6 h, read-out: EC50 NF-κB

SMILES	cAMP level in GPR41-expressing cells ([1]; 10 μM)	cAMP level in GPR43-expressing cells ([2]; 10 mM)	cAMP level in GPR41-expressing cells ([1]; 10 mM)	solubility in dimethyl sulfoxide (DMSO) [6]	EC50 [2] [µM]	cAMP level in GPR43-expressing cells ([2]; 10 μM)	EC50 [3] [µM]	level of myeloperoxidase (MPO) staining in colon ([7]; day 8)	EC50 [4] [µM]	agonist type in the β-arrestin assay (maximum efficacy vs acetate and PAAT) [4]	change of potency / slope in β-arrestin-2 NanoBiT assay on addition of acetate [4]	EC50 [5, 8] [µM]	further results
CC1=C(C(=O)Nc2cc(Cl)ccc2Cl)C(c2ccco2)C2=C(CCCC2=O)N1 (stereo not shown) [AR420626]	exerted activity												
CC(=O)[O-].[Na+] [Acetate, sodium acetate, reference compound]		decrease	decrease										EC50 ([2]; read-out: EC50 cAMP, HEK293-hGPR43, forskolin 1 μM): 301 µM; EC50 ([2]; read-out: EC50 in the cAMP assay, HEK293-hGPR43): 300 µM; EC50 ([3]; read-out: EC50 Ca^2+, HEK293-hGPR43): 57.7 µM; EC50 ([4]; read-out: EC50 β-Arrestin 2, GPR43-SmBit / LgBit-βarr2, 25 min): 1440 µM; efficacy of inhibition of NF-κB luciferase reporter activity ([5]; 10 ng/mL TNF-α): half the efficacy; EC50 ([5]; read-out: EC50 NF-κB, 10 ng/mL TNF-α, 6 h): 77.4 µM
Cc1nc(N2CCCC(C)C2)c2[nH]c(N)c(S(=O)(=O)c3ccccc3)c2n1 (stereo not shown) [Compound 110, 2-methyl-4-(3-methylpiperidin-1-yl)-7-(phenylsulfonyl)-5H-pyrrolo[3,2-d]pyrimidine-6-amine]	no effects			completely soluble	18.7	significantly suppressed	2.41	reduced	1.61	partial agonists	stiffer slopes	3.41	potency in the cAMP assay ([2]; HEK293-hGPR43): micromolar potency; colon length ([7]; day 8): significantly restored; daily activity index (DAI) ([7]; vs vehicle-treated mice): decrease; stool consistency score ([7]; vs vehicle-treated mice): decrease; EC50 ([5]; Homo sapiens, read-out: EC50 NF-κB luciferase reporter): 3.4 µM
Cc1nc(N2C[C@@H](C)O[C@@H](C)C2)c2[nH]c(N)c(S(=O)(=O)c3ccccc3F)c2n1 [Compound 187, 4-[(2R,6S)-2,6-dimethylmorpholin-4-yl]-7-(2-fluorobenzenesulfonyl)-2-methyl-5H-pyrrolo[3,2-d]pyrimidin-6-amine]	no effects			completely soluble	0.016	significantly suppressed	0.019	reduced	0.018	partial agonists	stiffer slopes	0.019	potency and efficacy in the calcium assay ([3]; HEK293-hGPR43): highest potency and efficacy
CCC(=O)O [propionate, reference compound]		decrease	decrease										
